According to ChEMBL document CHEMBL1152138, “Clubbed [1,2,3] triazoles by fluorine benzimidazole: a novel approach to H37Rv inhibitors as a potential treatment for tuberculosis” (Bioorg Med Chem Lett, 2008):
Converted amounts (≈) assume the structure as drawn. “And” between values parts separate entries of the source, which are not always exact repeats. Identical values can stand only once.

Key:
[1] = tested on: Escherichia coli; assay: Antimicrobial activity against Escherichia coli after 24 hrs by well diffusion method; type: functional
Outline: (§1)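 Well diffusion on nutrient agar. 10 mm wells cut with a sterile cork borer. Plates swab-inoculated from a 24 h bacterial subculture in nutrient broth. Compounds dissolved in chloroform and added to wells at 50 and 100 µM. Gentamycin used as standard. % inhibition derived from inhibition zone diameter.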

[2] = tested on: Pseudomonas aeruginosa; assay: Antimicrobial activity against Pseudomonas aeruginosa after 24 hrs by well diffusion method; type: functional; outline: as §1
[3] = Cytotoxicity against african green monkey Vero C1008 cells at 6.25 to 50 ug/mL by neutral-red uptake assay; type: cell-based; settings: chlorocebus sabaeus
Outline: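 Vero C-1008 cells exposed to compounds at 6.25–50 µg/mL. Cytotoxicity read out by neutral red uptake.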

[4] = tested on: Staphylococcus aureus; assay: Antimicrobial activity against Staphylococcus aureus after 24 hrs by well diffusion method; type: functional; outline: as §1
[5] = tested on: Salmonella typhi; assay: Antimicrobial activity against Salmonella typhosa after 24 hrs by well diffusion method; type: functional, Salmonella enterica subsp. enterica serovar Typhi; outline: as §1
[6] = tested on: Mycobacterium tuberculosis; assay: Antitubercular activity against Mycobacterium tuberculosis H37Rv ATCC 27294 by microplate alamar blue assay; type: functional
Outline: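 Compounds active in the primary screen were retested at lower concentrations against H37Rv by Microplate Alamar Blue Assay. MIC taken as the lowest concentration giving a 95% reduction in fluorescence relative to controls. Rifampin used as reference.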

[7] = tested on: Mycobacterium tuberculosis; assay: Antitubercular activity against Mycobacterium tuberculosis H37Rv ATCC 27294 at 6.25 ug/mL by microplate alamar blue assay; type: functional; settings: read-out: GI
Outline: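 Primary screen against M. tuberculosis H37Rv (ATCC 27294) at a single concentration of 6.25 µg/mL. Broth microdilution Microplate Alamar Blue Assay in BACTEC 12B medium. Fluorescent compounds were instead run in the BACTEC 460 radiometric system. Percent growth inhibition reported; >95% counted as active. Rifampin used as reference.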

Question: For `Cc1ccccc1-n1cc(Cn2c(-c3cccc(F)c3)nc3ccccc32)nn1`, which “inhibition zone (IZ)” value [1] is on record?
Answer: 14 mm

Question: What about the “inhibition zone (IZ)” value [2] of the same molecule?
Answer: 19 mm

Question: What about the Activity [3] of the same molecule?
Answer: Non-toxic

Question: What about the “inhibition zone (IZ)” value [4] of the same molecule?
Answer: 16 mm

Question: And the “inhibition zone (IZ)” value [5]?
Answer: 17 mm

Question: And the MIC [6]?
Answer: > 12.5 µg/mL

Question: For `COc1ccccc1-n1cc(Cn2c(-c3cccc(F)c3)nc3ccccc32)nn1`, which “inhibition zone (IZ)” value [1] is on record?
Answer: 19 mm

Question: What about the “inhibition zone (IZ)” value [2] of the same molecule?
Answer: 24 mm

Question: What about the Activity [3] of the same molecule?
Answer: Non-toxic

Question: What about the “inhibition zone (IZ)” value [4] of the same molecule?
Answer: 21 mm

Question: And the “inhibition zone (IZ)” value [5]?
Answer: 23 mm

Question: And the MIC [6]?
Answer: > 6.25 µg/mL

Question: Which inhibition zone (IZ) ([5]; Salmonella enterica subsp. enterica serovar Typhi) does the source give for GENTAMICIN here?
Answer: 30 mm

Question: For `Fc1cccc(-c2nc3ccccc3n2Cc2cn(-c3ccc(F)cc3F)nn2)c1`, which “inhibition zone (IZ)” value [1] is on record?
Answer: 32 mm

Question: What about the “inhibition zone (IZ)” value [2] of the same molecule?
Answer: 34 mm

Question: And the Activity [3]?
Answer: Non-toxic

Question: What about the “inhibition zone (IZ)” value [4] of the same molecule?
Answer: 33 mm

Question: What about the inhibition of growth at 6.25 µg/mL [7] of the same molecule?
Answer: 96%

Question: What about the “inhibition zone (IZ)” value [5] of the same molecule?
Answer: 31 mm

Question: And the MIC [6]?
Answer: 0.32 µM and > 6.25 µg/mL

Question: For `Cc1ccc(-n2cc(Cn3c(-c4cccc(F)c4)nc4ccccc43)nn2)cc1`, which “inhibition zone (IZ)” value [1] is on record?
Answer: 19 mm

Question: What about the “inhibition zone (IZ)” value [2] of the same molecule?
Answer: 20 mm

Question: What about the Activity [3] of the same molecule?
Answer: Non-toxic

Question: And the “inhibition zone (IZ)” value [4]?
Answer: 18 mm

Question: What about the “inhibition zone (IZ)” value [5] of the same molecule?
Answer: 17 mm

Question: And the MIC [6]?
Answer: > 12.5 µg/mL

Question: What does the source list for `COc1ccc(-n2cc(Cn3c(-c4cccc(F)c4)nc4ccccc43)nn2)cc1`?
Answer: inhibition zone (IZ) [1]: 18 mm; inhibition zone (IZ) [2]: 26 mm; Activity [3]: Non-toxic; inhibition zone (IZ) [4]: 20 mm; inhibition of growth at 6.25 µg/mL [7]: 96%; inhibition zone (IZ) [5]: 21 mm; MIC [6]: 6.25 µM and > 6.25 µg/mL

Question: For `Fc1ccc(-n2cc(Cn3c(-c4cccc(F)c4)nc4ccccc43)nn2)cc1`, which “inhibition zone (IZ)” value [1] is on record?
Answer: 20 mm

Question: What about the “inhibition zone (IZ)” value [2] of the same molecule?
Answer: 19 mm

Question: What about the Activity [3] of the same molecule?
Answer: Non-toxic

Question: And the “inhibition zone (IZ)” value [4]?
Answer: 26 mm

Question: What about the inhibition of growth at 6.25 µg/mL [7] of the same molecule?
Answer: 96%

Question: And the “inhibition zone (IZ)” value [5]?
Answer: 19 mm

Question: And the MIC [6]?
Answer: 0.58 µM and > 6.25 µg/mL

Question: Which “inhibition zone (IZ)” value [1] does the source give for `Fc1cccc(-c2nc3ccccc3n2Cc2cn(-c3ccccc3)nn2)c1` here?
Answer: 17 mm

Question: And the “inhibition zone (IZ)” value [2]?
Answer: 28 mm

Question: What about the Activity [3] of the same molecule?
Answer: Non-toxic

Question: And the “inhibition zone (IZ)” value [4]?
Answer: 26 mm

Question: And the “inhibition zone (IZ)” value [5]?
Answer: 18 mm

Question: And the MIC [6]?
Answer: > 6.25 µg/mL

Question: Which “inhibition zone (IZ)” value [1] does the source give for `Cc1ccc(-n2cc(Cn3c(-c4cccc(F)c4)nc4ccccc43)nn2)c(F)c1` here?
Answer: 21 mm

Question: And the “inhibition zone (IZ)” value [2]?
Answer: 13 mm

Question: And the Activity [3]?
Answer: Non-toxic

Question: And the “inhibition zone (IZ)” value [4]?
Answer: 18 mm

Question: And the inhibition of growth at 6.25 µg/mL [7]?
Answer: 96%

Question: What about the “inhibition zone (IZ)” value [5] of the same molecule?
Answer: 18 mm

Question: And the MIC [6]?
Answer: 3.13 µM and > 6.25 µg/mL

Question: With `Fc1cccc(-c2nc3ccccc3n2Cc2cn(-c3ccc(F)c(F)c3)nn2)c1` as the molecule, how does the “inhibition zone (IZ)” value [1] read?
Answer: 30 mm

Question: And the “inhibition zone (IZ)” value [2]?
Answer: 31 mm

Question: And the Activity [3]?
Answer: Non-toxic

Question: What about the “inhibition zone (IZ)” value [4] of the same molecule?
Answer: 32 mm

Question: What about the inhibition of growth at 6.25 µg/mL [7] of the same molecule?
Answer: 96%

Question: And the “inhibition zone (IZ)” value [5]?
Answer: 29 mm

Question: And the MIC [6]?
Answer: 0.34 µM and > 6.25 µg/mL

Question: With `Fc1cccc(-c2nc3ccccc3n2Cc2cn(-c3ccc(F)c(F)c3F)nn2)c1` as the molecule, how does the “inhibition zone (IZ)” value [1] read?
Answer: 29 mm

Question: What about the “inhibition zone (IZ)” value [2] of the same molecule?
Answer: 33 mm

Question: And the Activity [3]?
Answer: Non-toxic

Question: What about the “inhibition zone (IZ)” value [4] of the same molecule?
Answer: 31 mm

Question: And the “inhibition zone (IZ)” value [5]?
Answer: 30 mm

Question: What about the MIC [6] of the same molecule?
Answer: > 6.25 µg/mL

Question: Which MIC [6] does the source give for `CO[C@H]1/C=C/O[C@@]2(C)Oc3c(C)c(O)c4c(O)c(c(/C=N/N5CCN(C)CC5)c(O)c4c3C2=O)NC(=O)/C(C)=C\C=C\[C@H](C)[C@H](O)[C@@H](C)[C@@H](O)[C@@H](C)[C@H](OC(C)=O)[C@@H]1C` [RIFAMPIN] here?
Answer: 0.015 µg/mL (≈ 0.0182 µM)

Question: Which results are given for `Fc1cccc(-c2nc3ccccc3n2Cc2cn(-c3ccc(C(F)(F)F)cc3)nn2)c1`?
Answer: inhibition zone (IZ) [1]: 21 mm; inhibition zone (IZ) [2]: 13 mm; Activity [3]: Non-toxic; inhibition zone (IZ) [4]: 18 mm; inhibition zone (IZ) [5]: 18 mm; MIC [6]: > 6.25 µg/mL
